Experimental data: ChEMBL document CHEMBL1126083, “Novel functional M1 selective muscarinic agonists. Synthesis and structure-activity relationships of 3-(1,2,5-thiadiazolyl)-1,2,5,6-tetrahydro-1-methylpyridines ” (J Med Chem, 1992)

Experiments:
Cavia porcellus [1] = species: Cavia porcellus; assay: In vitro inhibition of maximum force of contraction in guinea pig atria.; assay type: functional
Oryctolagus cuniculus [2] = species: Oryctolagus cuniculus; assay: In vitro inhibition of maximum twitch height in electrically stimulated rabbit vas deferens.; assay type: functional
In short: (§1)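 Vasa deferentia taken from rabbits under pentobarbital (60 mg/kg i.v.), held at 0.75 g tension and equilibrated ≥30 min. Field-stimulated at 0.5 ms, 40 V, 0.05 Hz. Cumulative concentration–effect curves run on prostatic and epididymal tissues, 3–5 preparations per concentration.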

Cavia porcellus [3] = species: Cavia porcellus; assay: In vitro inhibition of force of contraction in guinea pig atria.; assay type: functional
[4] = biological target: T1, Muscarinic acetylcholine receptor M1 (Rattus norvegicus, UniProt P08482); assay: In vitro binding affinity against muscarinic acetylcholine receptor M1 from rat hippocampus, using [3H]pirenzepine (Pz) as radioligand; assay type: tissue-based
T1 sequence (P08482 whole entry): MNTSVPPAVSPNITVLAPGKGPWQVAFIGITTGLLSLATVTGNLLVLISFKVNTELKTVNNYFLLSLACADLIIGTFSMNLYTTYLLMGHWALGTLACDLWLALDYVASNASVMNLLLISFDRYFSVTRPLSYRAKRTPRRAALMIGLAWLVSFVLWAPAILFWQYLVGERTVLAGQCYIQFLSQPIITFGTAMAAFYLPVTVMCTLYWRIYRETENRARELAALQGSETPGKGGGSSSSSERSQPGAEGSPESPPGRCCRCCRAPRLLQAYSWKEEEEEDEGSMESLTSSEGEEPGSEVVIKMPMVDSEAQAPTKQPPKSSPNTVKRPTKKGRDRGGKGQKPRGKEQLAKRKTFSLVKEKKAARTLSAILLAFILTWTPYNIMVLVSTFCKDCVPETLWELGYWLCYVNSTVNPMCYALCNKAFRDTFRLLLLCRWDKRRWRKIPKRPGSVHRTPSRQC

[5] = biological target: T1, Muscarinic acetylcholine receptor M1; assay: In vitro binding affinity against muscarinic acetylcholine receptor M1 from rat cerebral cortex, using [3H]oxotremorine-M (Oxo-M) as radioligand
Oryctolagus cuniculus [6] = species: Oryctolagus cuniculus; assay: In vitro inhibition of twitch height in electrically stimulated rabbit vas deferens; assay type: functional; in short: as §1
[7] = biological target: T1, Muscarinic acetylcholine receptor M1; assay: In vitro binding affinity against Muscarinic acetylcholine receptor M1 from rat hippocampus, using [3H]oxotremorine-M (Oxo-M) as radioligand.; assay type: tissue-based; conditions: in the assay text read “cerebral cortex” for “hippocampus”
In short: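 Rat cortex (fresh, male Wistar) homogenized in 20 mM Hepes pH 7.4, spun 15 min at 4000g, and washed three times. Homogenate incubated with [3H]Oxo-M (1.0 nM final) for 30 min at 25 °C. […] Filtered and counted by scintillation. IC50 from at least four concentrations in triplicate, fitted by the Hill equation.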

[8] = biological target: T1, Muscarinic acetylcholine receptor M1; assay: In vitro binding affinity against Muscarinic acetylcholine receptor M1 from rat hippocampus, using [3H]pirenzepine (Pz) as radioligand.; assay type: tissue-based

| IC50 [4] [nM] | IC50 [5] [nM] | IC50 (Oryctolagus cuniculus [6]) [nM] | IC50 [7] [nM] | IC50 [8] [nM] | SMILES | Inhibition (Cavia porcellus [1]) [%] | Inhibition (Oryctolagus cuniculus [2]) [%] | IC30 (Cavia porcellus [3]) [nM] |
| --- | --- | --- | --- | --- | --- | --- | --- | --- |
| 6.9 | 7 | 7 |  |  | CCCCC(C)Oc1nsnc1C1=CCCN(C)C1.O=C(O)/C=C/C(=O)O (centres undefined) | 15 | 79 | > 25000 |
| 1.3 | 1.7 | 0.003 |  |  | CCCCSc1nsnc1C1=CCCN(C)C1.O=C(O)C(=O)O | 45 | 83 | 100 |
| 105 | 60 | 3000 |  |  | CCCCCCNc1nsnc1C1=CCCN(C)C1 | 84 | 65 | 13000 |
| 43 | 2.3 | 3 |  |  | CSc1nsnc1C1=CCCN(C)C1.O=C(O)C(=O)O | 100 | 70 | 300 |
| 4 | 0.9 |  |  |  | CCCSc1nsnc1C1=CCCN(C)C1.O=C(O)C(=O)O | 100 | 42 | 50 |
| 18 | 1.6 |  |  |  | CCCOc1nsnc1C1=CCCN(C)C1.O=C(O)C(=O)O | 100 | 25 | 90 |
|  |  | 0.001 | 6.5 | 5 | CCCCCCSc1nsnc1C1=CCCN(C)C1.O=C(O)C(=O)O | 56 | 92 | 9700 |
| 48 | 5.7 |  |  |  | CCOc1nsnc1C1=CCCN(C)C1.O=C(O)C(=O)O | 0 | 43 | > 75000 |
| 40 | 30 |  |  |  | CCCCCCCCOc1nsnc1C1=CCCN(C)C1.O=C(O)C(=O)O | 0 | 0 | > 75000 |
| 148 | 22 | 364 |  |  | COc1nsnc1C1=CCCN(C)C1.O=C(O)C(=O)O | 50 | 47 | 1100 |
| 12 | 3 | 108 |  |  | CCCCCCCSc1nsnc1C1=CCCN(C)C1.O=C(O)C(=O)O | 40 | 63 | 7500 |
|  |  |  | 428 | 56 | CCCCCCCCc1nsnc1C1=CCCN(C)C1.O=C(O)C(=O)O | 14 | 26 | > 75000 |
|  |  |  | 80 | 84 | CCCc1nsnc1C1=CCCN(C)C1.O=C(O)C(=O)O | 7 | 13 | > 75000 |
|  |  |  | 140 | 49 | CCCCCCCCSc1nsnc1C1=CCCN(C)C1.O=C(O)C(=O)O | 5 | 42 | > 72000 |
|  |  |  | 146 | 170 | CCCCCc1nsnc1C1=CCCN(C)C1.O=C(O)C(=O)O | 12 | 40 |  |
| 18 | 1.9 | 22 |  |  | CCSc1nsnc1C1=CCCN(C)C1.O=C(O)C(=O)O | 100 | 71 | 70 |
| 62 | 29 | 43 |  |  | CCCCCCS(=O)(=O)c1nsnc1C1=CCCN(C)C1 | 76 | 73 | 5500 |
| 860 | 109 | 48 |  |  | CCCCCC[S+]([O-])c1nsnc1C1=CCCN(C)C1 (centres undefined) | 45 | 80 | 25000 |

More lines, now with the values behind:

| SMILES | IC50 [4] [nM] | IC50 [5] [nM] | IC50 (Oryctolagus cuniculus [6]) [nM] | IC50 [7] [nM] | IC50 [8] [nM] | Inhibition (Cavia porcellus [1]) [%] | Inhibition (Oryctolagus cuniculus [2]) [%] | IC30 (Cavia porcellus [3]) [nM] |
| --- | --- | --- | --- | --- | --- | --- | --- | --- |
| CN1CCC=C(c2nsnc2Cl)C1 |  |  |  |  |  | 67 |  | 29400 |
| CCCCCCCc1nsnc1C1=CCCN(C)C1.O=C(O)C(=O)O |  |  |  |  |  | 78 |  | 5400 |
| CCCCCSc1nsnc1C1=CCCN(C)C1.O=C(O)C(=O)O |  |  |  |  |  | 33 |  | 5400 |
| CCC(C)CCOc1nsnc1C1=CCCN(C)C1.O=C(O)/C=C/C(=O)O (centres undefined) | 8.4 | 10 | 47 |  |  | 0 | 65 | > 75000 |
| CCCCOc1nsnc1C1=CCCN(C)C1.O=C(O)C(=O)O |  |  |  |  |  | 71 |  | 200 |
| CCCC(C)COc1nsnc1C1=CCCN(C)C1.O=C(O)/C=C/C(=O)O (centres undefined) | 9 | 13 |  |  |  | 0 | 32 | > 75000 |
| CCCCCCOc1nsnc1C1=CCCN(C)C1.O=C(O)C(=O)O |  |  |  |  |  | 20 |  | > 27000 |
| C[N+](C)(C)CC#CCOC(=O)Nc1cccc(Cl)c1.[Cl-] | 955 | 355 | 659 |  |  | 0 | 91 | > 100000 |
| CN1CCC=C(c2cnsn2)C1 | 145 | 2 | 26 |  |  | 100 | 59 | 10 |
| CCCCCCOc1nonc1C1=CCCN(C)C1 | 277 | 84 | 10000 |  |  | 0 | 47 | > 70000 |
| CCCCCOc1nsnc1C1=CCCN(C)C1.O=C(O)C(=O)O |  |  |  |  |  | 43 |  | 2800 |
| CCCCOc1nonc1C1=CCCN(C)C1 | 345 | 24 |  |  |  | 0 | 12 | > 70000 |
| CC(C)CCCOc1nsnc1C1=CCCN(C)C1.O=C(O)/C=C\C(=O)O | 9.7 | 8 | 0.006 |  |  | 73 | 86 | 7300 |
| CCCCCCCOc1nsnc1C1=CCCN(C)C1.O=C(O)C(=O)O |  |  |  |  |  | 100 |  | 3900 |
| COC(=O)C1=CCCN(C)C1 [ARECOLINE] |  |  |  |  |  | 100 |  | 600 |
| C[N+](C)(C)CCOC(N)=O.[Cl-] [CARBACHOL] |  |  | 460 |  |  | 100 | 77 | 500 |
